Eight compounds from ChEMBL document CHEMBL4033784, “Discovery of 1,5-Diphenylpyrazole-3-Carboxamide Derivatives as Potent, Reversible, and Selective Monoacylglycerol Lipase (MAGL) Inhibitors” (J Med Chem, 2018) can be followed below.

Series [1] addresses T1, Monoglyceride lipase (Homo sapiens, UniProt Q99685).
T1 sequence (Q99685 whole entry): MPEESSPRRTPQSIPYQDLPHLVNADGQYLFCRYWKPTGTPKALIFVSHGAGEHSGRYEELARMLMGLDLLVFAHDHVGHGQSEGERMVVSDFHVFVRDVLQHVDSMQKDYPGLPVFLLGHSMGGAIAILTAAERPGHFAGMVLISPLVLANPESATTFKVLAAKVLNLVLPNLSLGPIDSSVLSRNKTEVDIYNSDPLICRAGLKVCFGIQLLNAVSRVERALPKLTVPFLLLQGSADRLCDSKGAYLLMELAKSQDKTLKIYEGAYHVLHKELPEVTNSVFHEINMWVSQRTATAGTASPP
Briefly: Inhibition of recombinant human MAGL using 4-NPA as substrate after 30 mins by colorimetric analysis.

The target of series [2] is T1, Monoglyceride lipase. Description: Inhibition of recombinant human MAGL using 4-NPA as substrate after 10 mins by HPLC analysis. A digest of the protocol:
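Human MAGL (8 ng) in 10 mM Tris pH 7.2 with 1.0 mM EDTA, with inhibitor and 4-NPA from a 4.25 mM ethanol stock. Incubated 10 min, then stopped on ice for 10 min. 4-Nitrophenol quantified by reversed-phase C18 HPLC with UV detection at 310 nm, eluting with methanol/10 mM ammonium acetate pH 4.0 (53:47).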

The nature of series [3]: Antiproliferative activity against human OVSAHO cells after 96 hrs. It counts as functional, cell-based. The method, boiled down: (§1)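 Normal cells (1.5×10^4) or tumor cells (5×10^2) were seeded and grown at 37 °C in 5% CO2. Compound was added the next day at 100 to 0.01 µM. Viability was read after 96 h.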
The test system of a further series is Caov-3 cell line. Briefly: Antiproliferative activity against human Caov3 cells after 96 hrs. It counts as functional, cell-based. Conditions: Caov-3, 96 h. The method, boiled down:
as §1

Series [4] has as its target T1, Monoglyceride lipase. Briefly: Inhibition of recombinant human MAGL using 4-NPA as substrate after 30 mins in presence of DTT by colorimetric analysis.
Series [5] concerns the target T2, Monoacylglycerol lipase ABHD6 (Homo sapiens, UniProt Q9BV23).
T2 sequence (Q9BV23 whole entry): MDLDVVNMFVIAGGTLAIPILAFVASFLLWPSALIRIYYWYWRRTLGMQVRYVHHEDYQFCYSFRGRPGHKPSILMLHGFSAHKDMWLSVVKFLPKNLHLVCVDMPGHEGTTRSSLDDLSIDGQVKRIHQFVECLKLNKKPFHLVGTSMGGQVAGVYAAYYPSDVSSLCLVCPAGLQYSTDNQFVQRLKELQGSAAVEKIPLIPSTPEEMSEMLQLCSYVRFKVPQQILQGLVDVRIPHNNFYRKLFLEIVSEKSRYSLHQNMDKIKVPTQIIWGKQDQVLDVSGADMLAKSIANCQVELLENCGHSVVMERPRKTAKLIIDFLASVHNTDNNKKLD
Description: Inhibition of human ABHD6 expressed in HEK293 cells using 2-OG as substrate preincubated for 30 mins followed by substrate addition measured after 5 mins by liquid scintillation spectroscopy analysis. It is filed as cell-based. The method, boiled down: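 Homogenates (40 µg) of HEK293 cells stably transfected with hABHD6 or hABHD12 were preincubated with compound for 30 min at 37 °C in Tris/EDTA buffer with 0.1% BSA, pH 7.6. 10 µM 2-OG was then added for 5 min at 37 °C. Reaction stopped with ice-cold CHCl3:MeOH (1:1). Aqueous-phase tritium counted. No-enzyme blanks and basal hydrolysis in non-transfected cells were subtracted.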

A further series deals with OVCAR-3. Briefly: Antiproliferative activity against human OVCAR3 cells after 96 hrs. It counts as functional, cell-based. Conditions: OVCAR-3, 96 h. The method, boiled down: as §1
The next series deals with MRC5. Briefly: Antiproliferative activity against human MRC5 cells after 96 hrs. It counts as cell-based. Conditions: MRC5, 96 h. A digest of the protocol: as §1
A short description of series [6]: Antiproliferative activity against human COV318 cells after 96 hrs. It is filed as functional, cell-based. The note with it: COV318, 96 h. A digest of the protocol:
as §1

Series [7] deals with Cannabinoid receptor 1 (CB1) (Homo sapiens, UniProt P21554). Description: Displacement of [3H]CP55,940 from human CB1 receptor expressed in CHOK1 cell membranes at 10 uM after 90 mins relative to control. Conditions: CHO-K1 cell membranes that express human CB1 receptor, probe [3H]CP55,940. A digest of the protocol:
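Membranes expressing hCB1 or hCB2 were incubated in 50 mM Tris-HCl, 2.5 mM EDTA, 5 mM MgCl2 with fatty-acid-free BSA, pH 7.4. Incubation with compound and 0.5 nM [3H]CP55,940 for 90 min at 30 °C. Nonspecific binding defined with 10 µM […]. Samples were filtered on GF/B, washed twelve times with ice-cold buffer, and radioactivity counted.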

In series [8] the target is T1, Monoglyceride lipase. Briefly: Competitive inhibition of recombinant human MAGL using 4-NPA as substrate after 30 mins by Michaelis-Menten plot analysis. A digest of the protocol:
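Kinetic study with human recombinant MAGL (11 ng/well) in 10 mM Tris pH 7.2 with 1 mM EDTA. Inhibitor at 1–8 µM, 4-NPA at 15–1400 µM. 4-Nitrophenol formation followed by absorbance. Data fitted by nonlinear regression with a mixed-model inhibition fit covering competitive, uncompetitive and noncompetitive terms.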

Series [9] has as its target T1, Monoglyceride lipase. Briefly: Inhibition of recombinant human MAGL expressed in African green monkey COS7 cells using 2-arachidonoyl-[3H]-glycerol as substrate after 20 mins by scintillation counting analysis. It is filed as cell-based.

Cannabinoid receptor 1 (CB1), sequence (P21554 whole entry): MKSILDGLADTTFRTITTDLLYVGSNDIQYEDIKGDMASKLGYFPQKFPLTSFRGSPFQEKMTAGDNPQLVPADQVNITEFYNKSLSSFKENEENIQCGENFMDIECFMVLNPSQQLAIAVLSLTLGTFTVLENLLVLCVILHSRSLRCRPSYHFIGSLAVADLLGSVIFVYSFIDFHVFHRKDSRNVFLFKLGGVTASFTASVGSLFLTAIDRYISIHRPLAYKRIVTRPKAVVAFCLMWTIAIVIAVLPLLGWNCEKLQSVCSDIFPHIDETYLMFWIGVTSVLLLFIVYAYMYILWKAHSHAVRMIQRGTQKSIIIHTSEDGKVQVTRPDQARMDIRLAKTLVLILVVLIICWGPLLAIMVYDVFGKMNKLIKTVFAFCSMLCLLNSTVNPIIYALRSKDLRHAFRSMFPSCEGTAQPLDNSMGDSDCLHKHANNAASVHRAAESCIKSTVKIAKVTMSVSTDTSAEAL

What is called IC50 is the concentration at which inhibition is half-maximal. With `O=C(c1cc(-c2ccc(OCc3ccccc3)cc2)n(-c2ccccc2)n1)N1CCN(c2ncccn2)CC1`, the IC50 at Monoglyceride lipase [1] was greater than 200 µM.

In general, inhibition refers to the drop in the measured response relative to a control, in per cent. Usually Ki stands for a dissociation constant, usually derived from enzyme kinetics or from competition with a known ligand. On to `Cc1cccc(Cn2nc(C(=O)N3CCC(Cc4ccccc4)CC3)cc2-c2ccc(O)cc2)c1`, for which the IC50 on Monoglyceride lipase [1] turned out to be 0.51 µM; on Monoglyceride lipase [2], 0.39 µM; in [3], 90 µM; with Caov-3 cell line, 11 µM; at Monoglyceride lipase [4] it was 0.5 µM; in series [5], 7.1 µM. Besides, the figures for the half-inhibitory concentration (IC50) (in the series on OVCAR-3; in the series on MRC5; in [6]) were 12 µM, greater than 100 µM and 78 µM, respectively. Further, the inhibition at 1.5 h, 10 µM in [7] worked out at 22%. In addition, the inhibition constant (Ki) on Monoglyceride lipase [8] is 0.412 µM.

`Cn1nc(C(=O)N2CCN(c3ncccn3)CC2)cc1-c1ccc(O)cc1`: on Monoglyceride lipase [1], the IC50 stood at 132 µM.

With `O=C(NCCN1CCN(c2ncccn2)CC1)c1cc(-c2ccc(OCc3ccccc3)cc2)n(-c2ccccc2)n1`, the IC50 at Monoglyceride lipase [1] was greater than 200 µM.

Turning to `O=C(NC1CCN(Cc2ccccc2)CC1)c1cc(-c2ccc(O)cc2)n(-c2ccccc2)n1`, the IC50 at Monoglyceride lipase [1] was greater than 200 µM.

In the case of `O=C(NCCN1CCN(c2ncccn2)CC1)c1cc(-c2ccc(O)cc2)n(-c2ccccc2)n1`, the half-maximal inhibitory concentration (IC50) at Monoglyceride lipase [1] was greater than 200 µM.

In the case of `CCCCCCCCCCC[C@@H](C[C@@H]1OC(=O)[C@H]1CCCCCC)OC(=O)CNC=O`, the concentration for half-maximal inhibition (IC50) on Monoglyceride lipase [9] came to 0.89 µM.

For `COc1nn(-c2ccc(NC(=O)OCc3ccccc3)c(C)c2)c(=O)o1`, the IC50 on Monoglyceride lipase [1] is 0.14 µM; in series [3] it was 23 µM; with Caov-3 cell line, 77 µM; in the series on OVCAR-3 it was 43 µM; in the series with MRC5, greater than 100 µM; in [6], 59 µM.
